Entries after “also recorded” stand apart in the source; their conditions may differ.

Experimental findings from article PMC7429258 (Molecular pharmaceutics, 2020) are described below.

In one test the target is T1, CCK2i4svR (Homo sapiens, UniProt P32239).
T1 sequence (P32239 1-516 isoform P32239-2): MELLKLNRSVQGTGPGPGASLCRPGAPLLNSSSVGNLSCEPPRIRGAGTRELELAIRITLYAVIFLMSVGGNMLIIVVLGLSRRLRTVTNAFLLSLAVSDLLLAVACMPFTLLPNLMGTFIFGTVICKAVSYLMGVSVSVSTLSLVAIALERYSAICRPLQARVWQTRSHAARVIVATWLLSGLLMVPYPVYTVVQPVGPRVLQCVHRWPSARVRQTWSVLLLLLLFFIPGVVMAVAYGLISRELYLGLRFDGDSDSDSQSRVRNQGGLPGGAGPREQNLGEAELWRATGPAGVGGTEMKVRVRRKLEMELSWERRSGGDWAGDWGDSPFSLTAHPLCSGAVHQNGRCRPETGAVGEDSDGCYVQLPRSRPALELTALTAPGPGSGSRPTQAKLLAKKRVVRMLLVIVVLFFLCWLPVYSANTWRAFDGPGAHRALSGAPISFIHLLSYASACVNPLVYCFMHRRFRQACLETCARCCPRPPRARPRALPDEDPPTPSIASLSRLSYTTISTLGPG
It is filed as binding. The settings on record: read-out: IC50, displacement of [125I][I-Tyr12,Leu15]gastrin; HEK293-CCK2i4svR cell membranes, 60 min at 22 °C, mean ± SD, n = 3. The essentials: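 Parent nonpeptidic antagonist served as reference. Stopped with ice-cold 10 mM HEPES pH 7.4/150 mM NaCl, then rapid GF/B glass-fibre filtration and gamma counting. IC50 by one-site nonlinear regression; mean ± SD, three experiments in triplicate.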

For test [1], the system named is untransfected HEK293 cells. The test can be described thus: fura-2 assay of [Ca2+]i in untransfected HEK293 cells. It is filed as cell-based, human. The settings on record: DG2 0.1–10 μM; ADP 20 μM positive control. The essentials:
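Trypsinized HEK293 cells plated on rat tail collagen-coated 96-well plates and loaded with fura-2 AM. Read in kinetic mode on a fluorescence plate reader. Test solutions added by automated pipetting at 100 s. Data sampled at 6 s intervals over 300 s. Read-out: percent change in 340/380 ratio after baseline subtraction. Each experiment repeated at least three times.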

In the case of `CC(C)(C)C(=O)CN1C(=O)[C@H](NC(=O)Nc2cccc(C(=O)O)c2)CN(C2CCCCC2)c2ccccc21` [Z-360, 3-[[[[(3R)-5-cyclohexyl-1-(3,3-dimethyl-2-ox-obutyl)-2,3,4,5-tetrahydro-2-oxo-1H-1,5-benzodiazepin-3-yl]-amino]carbonyl]amino]benzoic acid], the IC50 at CCK2i4svR was found to be 1.57 ± 0.14 nM.
For `Nc1ncnc2c1ncn2[C@@H]1O[C@H](COP(=O)(O)OP(=O)(O)O)[C@@H](O)[C@H]1O` [ADP], the “agonist action on [Ca2+]i in untransfected HEK293 cells” value in test [1] is “did respond; also recorded: does exert an agonist action”.
